# This is a sample that favours compounds with a hit; in the whole collection about 1.9% have one here.
# HCV NS3 hel inh – blocks Hepatitis C virus NS3 helicase unwinding. NS3 helicase DNA unwinding, Cy5 molecular beacon fluorescence. actives 0.56% (n = 290,000). inhibition, % at 10.9 µM;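 active means inhibition above the mean of all tested compounds plus 3 SD, set per campaign, cut at about 35% in these data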
#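 Assay system – hepatitis C virus NS3 helicase domain fragment enzyme · Buffer or medium – MOPS pH 6.5, MgCl2, DTT, Tween20, BSA · Reagent – Cy5/quencher beacon DNA duplex and ATP to start · Compound – single 10.9 µM dose · Timing – 1 h at 25 °C · Technique – Cy5 beacon fluorescence read at start and 1 h · Measure – % inhibition of unwinding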
# GPR7 antagonist – blocks human GPR7 receptor signaling; P48145; GPR7-expressing cells, fluorescence antagonist assay; inhibition, % at 4.4 µM; actives 1.1% (n = 290,000); in the data active means inhibition above about 16%, passing the limit was not always enough;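 further: cells stimulated with the agonist NPW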
# DNA FID counter – fluorescent intercalator displacement, NS3 helicase counter-screen. DNA fluorescent intercalator displacement, fluorescence. inhibition, % at 7.9 µM. actives 0.17% (n = 290,000). AID 1845; in the data active means inhibition above about 37%;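 further: higher means more ethidium bromide displaced from hairpin DNA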
# pCIP destab – compounds decreasing mouse p/CIP protein stability; decrease of EGFP signal, % at 10 µM; actives 0.01% (n = 290,000); F442A p/CIP-EGFP cells, EGFP fluorescence, 16 h;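 active means EGFP signal decrease of at least 30% at 10 µM or well 3 SD below plate mean, unless failing retest; inactive means the rest, including hits failing retest or dose response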
# Target sequence (Q05BA5 1-1403): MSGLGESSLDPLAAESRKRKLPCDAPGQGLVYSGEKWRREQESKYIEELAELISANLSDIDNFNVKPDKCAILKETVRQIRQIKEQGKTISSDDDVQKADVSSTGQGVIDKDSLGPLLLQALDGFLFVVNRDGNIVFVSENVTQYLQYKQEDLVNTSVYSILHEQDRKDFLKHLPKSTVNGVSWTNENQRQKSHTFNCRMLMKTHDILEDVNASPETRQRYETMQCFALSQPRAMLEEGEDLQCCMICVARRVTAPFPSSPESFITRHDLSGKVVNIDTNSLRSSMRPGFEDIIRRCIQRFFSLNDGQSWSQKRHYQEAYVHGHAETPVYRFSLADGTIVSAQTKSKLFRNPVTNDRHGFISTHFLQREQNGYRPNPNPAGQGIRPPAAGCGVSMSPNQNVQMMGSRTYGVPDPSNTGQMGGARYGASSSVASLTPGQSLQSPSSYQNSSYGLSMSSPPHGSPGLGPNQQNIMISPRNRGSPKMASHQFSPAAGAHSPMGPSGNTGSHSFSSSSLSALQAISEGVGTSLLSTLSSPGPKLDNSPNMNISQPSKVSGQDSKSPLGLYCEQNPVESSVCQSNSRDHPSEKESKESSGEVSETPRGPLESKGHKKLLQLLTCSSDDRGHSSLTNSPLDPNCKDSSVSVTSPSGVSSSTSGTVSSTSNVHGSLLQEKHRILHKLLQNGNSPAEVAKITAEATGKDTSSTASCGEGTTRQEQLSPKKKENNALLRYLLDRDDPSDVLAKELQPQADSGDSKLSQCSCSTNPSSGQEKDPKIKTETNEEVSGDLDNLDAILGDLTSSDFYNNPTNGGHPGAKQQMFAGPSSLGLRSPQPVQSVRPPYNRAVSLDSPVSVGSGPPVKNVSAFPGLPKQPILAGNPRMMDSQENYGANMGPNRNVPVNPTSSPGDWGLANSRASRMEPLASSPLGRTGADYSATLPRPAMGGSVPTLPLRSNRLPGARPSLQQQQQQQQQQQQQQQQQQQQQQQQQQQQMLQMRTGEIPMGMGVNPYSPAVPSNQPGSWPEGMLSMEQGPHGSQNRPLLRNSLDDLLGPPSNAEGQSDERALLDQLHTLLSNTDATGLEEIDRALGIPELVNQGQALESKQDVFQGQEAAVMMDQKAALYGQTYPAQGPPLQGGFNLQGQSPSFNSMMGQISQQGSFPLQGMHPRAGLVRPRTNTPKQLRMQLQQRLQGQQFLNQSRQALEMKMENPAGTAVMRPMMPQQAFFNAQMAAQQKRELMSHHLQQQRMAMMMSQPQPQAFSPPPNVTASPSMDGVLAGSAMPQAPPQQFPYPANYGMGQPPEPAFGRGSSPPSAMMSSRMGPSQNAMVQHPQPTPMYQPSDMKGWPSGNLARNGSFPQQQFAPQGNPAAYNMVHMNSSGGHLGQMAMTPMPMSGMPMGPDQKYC
# HCV core dimer – blocks dimerization of HCV core protein; TR-FRET GST/Flag-core106 dimerization, 1536-well; inhibition, % at 5 µM; actives 0.33% (n = 300,000);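 active means inhibition above the mean of all tested compounds plus 3 SD, set per screening campaign, cut at about 45% in these data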
#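 Assay system: GST-tagged and Flag-tagged HCV core protein residues 1-106 / Times: compound-protein-antibody incubation 4 h at 22.5 °C / Signal: time-resolved FRET, ex 340 nm, em 617 and 671 nm / Evaluation: % inhibition based on acceptor/donor emission ratio / Benchmarks: wells lacking GST-core106 and wells with excess unlabelled core106 / Repeats: singlicate, one well per compound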
# GPR7 antag conf – human GPR7 antagonism, confirmation assay | GPR7-expressing cells, calcium fluorescence antagonist mode | shares compounds with GPR7 antagonist | inhibition, % at 4.4 µM | AID 1952 | actives 52% (n = 2,400); in the data active means inhibition above about 24%;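 further: stimulated with the GPR7 agonist NPW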
# MCHR1 antagonist – antagonizes human MCHR1, a GPR7 antagonist counter-screen | shares compounds with GPR7 antagonist | MCHR1-expressing cells, fluorescence antagonist assay | inhibition, % at 4.4 µM | actives 62% (n = 2,400) | AID 2148; in the data active means inhibition above about 22%
# A number is an active result; n = inactive; x = no result given.
SMILES,HCV NS3 hel inh,GPR7 antagonist,DNA FID counter,pCIP destab,HCV core dimer,GPR7 antag conf,MCHR1 antagonist
CCOC(=O)C1CCN(C(=O)c2ccc3c(c2)NC(=O)/C(=C\c2ccc(C)cc2)S3)CC1,n,33,n,n,n,n,46
Cc1cc(OCC(=O)NC(Cc2c[nH]c3ccc(O)cc23)C(=O)O)c2c(C)c(C)c(=O)oc2c1 (configuration not stated),n,n,n,n,n,x,x
COC(=O)Nc1nnc(/C=C/c2ccc(OC)cc2)s1,n,24,n,n,n,n,n
S=C(Nc1ccc2[nH]ccc2c1)NC1CCCCC1,n,n,n,n,n,x,x
COC(=O)C(C(=O)OC)c1ccc(-n2cccc2)cc1,n,35,n,n,n,n,n
O=C(O)c1ccc(CN2C(=O)c3ccc(Oc4ccc([N+](=O)[O-])cc4)cc3C2=O)cc1,n,39.2,n,n,n,n,n
COc1ccc(C(=O)NCc2ccc(-n3cccc3)cc2)cc1OC,n,n,n,n,n,x,x
CS(=O)(=O)N(CC(=O)Nc1ccc(F)c(F)c1)c1cccc([N+](=O)[O-])c1,n,32,n,n,n,n,n
CCn1ncc([N+](=O)[O-])c1C(=O)N1CCc2ccccc2C1,n,n,n,n,n,x,x
O=C(Nc1ccc(OC(F)F)c(Cl)c1)Nc1ccc2c(c1)OCO2,n,26,n,n,n,n,56
O=C(Cc1ccc([N+](=O)[O-])cc1)Nc1cccc(C(F)(F)F)c1,n,39,n,n,n,30,57
CCn1c(=S)[nH]c2scc(-c3cccs3)c2c1=O,n,n,n,n,x,x,x
CCC(=O)N(C(=O)CC)N1CCN(c2ccncc2S(=O)(=O)N2CCCCC2)CC1,n,34,n,n,n,45,30
O=C(c1ccco1)N1CCCC(c2nc(-c3ccc(S(=O)(=O)NCc4ccccc4)cc3)no2)C1 (configuration not stated),n,72,n,n,n,39,72
COc1cc(OC)cc(C(=O)NCC(=O)OCC(=O)/C=C2/N(C)c3ccccc3C2(C)C)c1,n,n,n,n,n,x,x
Cn1cc(C(=O)c2cccc(Cl)c2)cc1/C=N\O,n,22,n,n,n,n,n
N#C/C(=C\c1ccccc1)C(=O)NCc1ccc(F)cc1,n,22,n,n,n,43,47
Cc1ccc(C2=NN(CCC(=O)NC3CCCC3)C(=O)CC2)cc1,n,n,n,n,n,x,x
Cc1nnc(SCC2=C(C(=O)O)N3C(=O)C(NC(=O)Cn4nc(C(F)F)cc4C)C3SC2)s1 (configuration not stated),n,n,n,n,n,x,x
COc1ccc(S(=O)(=O)N(Cc2ccccc2)c2ccccc2C(=O)O)cc1,n,n,n,n,n,x,x
Cc1cccc2cc3c(N)c(C#N)sc3nc12,n,n,n,n,n,x,x
CC(=O)Nc1ccc(NC(=O)CCn2nnc3ccccc32)cc1,n,n,n,n,n,x,x
CCOc1ccc(S(=O)(=O)Nc2nc3ccccc3nc2-n2ccc(=NC(=O)c3ccccc3C)cc2)cc1,n,22.9,n,n,n,n,n
Cc1nnc(SCC(=O)NC2CC2)s1,n,n,n,n,n,x,x
Cc1oc(-c2cccs2)nc1CN1CC[C@@](O)(c2ccccc2)[C@H]2CCCC[C@@H]21,n,n,n,n,n,x,x
SMILES,HCV NS3 hel inh,GPR7 antagonist,DNA FID counter,pCIP destab,HCV core dimer,GPR7 antag conf,MCHR1 antagonist
O=C(Nc1ccc(-n2ccc(C(F)(F)F)n2)cc1)Nc1cccc(Cl)c1,n,21,n,n,n,42,71
COc1ccc(N2CCN(CCCNC(=O)C(=O)c3c(C)n(C)c4ccccc34)CC2)cc1,n,n,n,n,n,x,x
Cc1cccc(NC(=O)C2(c3ccc([N+](=O)[O-])cc3)CCCC2)c1,n,33,n,n,n,36,36
CCOC(=O)C(=O)Nc1ccc(OCc2ccccc2)cc1,n,n,n,n,n,x,x
COc1ccc(OC)c(NC(=O)c2cccc(NC(=O)c3ccccc3)c2)c1,n,n,n,n,n,x,x
O=C(Cc1ccc([N+](=O)[O-])cc1)Nc1cc(C(F)(F)F)cc(C(F)(F)F)c1,n,n,n,n,n,x,x
COc1ccc(Nc2cc(C(=O)NCc3cccnc3)c3ccccc3n2)c(OC)c1,n,30,n,n,n,n,n
O=C(CN1C(=O)C2C3C=CC(C3)C2C1=O)NC1CCCc2ccccc21 (configuration not stated),n,30,n,n,n,n,n
O=C(CCN1CCc2ccccc2C1)c1ccc2c(c1)OCCO2,n,23,n,n,n,n,22
CCCN(CCC)CCOc1cc(C)ccc1C(C)C,n,24,n,n,n,31,n
CC(C)(C)c1ncc(S(=O)(=O)c2ccc(C(F)(F)F)cn2)c(N)n1,n,n,n,n,n,x,x
CCc1ccc(NC(=O)C(CC)c2ccccc2)cc1 (configuration not stated),n,31,n,n,n,58,60
CCN(CC)CCn1c(=N)n(CC(O)COc2ccccc2)c2ccccc21 (configuration not stated),n,29,37,n,n,n,n
CCc1nnc(N/N=C/c2c(C)[nH]c3ccccc23)n1N,n,n,n,n,n,x,x
CCc1ccc([C@@H]2C[C@H]3CN(Cc4ccccc4OC)C(=O)[C@]34CCCN24)cc1,n,24,n,n,n,n,n
CCS(=O)(=O)c1ncc(Cl)c(C(=O)Nc2ccc(C)cc2)n1,n,53,n,n,n,52,84
CCOC(=O)C1CCN(CCC(=O)Nc2ccccc2)CC1,n,51,n,n,n,n,n
CCc1nc2ccccc2n1CC(O)COCC1CC=CCC1 (configuration not stated),n,n,n,n,n,x,x
CCc1ccc2nc(N(CCCN(C)C)C(=O)c3ccc(S(=O)(=O)N(C)C4CCCCC4)cc3)sc2c1,n,36,n,n,n,56,54
Cc1cccc(NC(=O)COc2ccc(-c3nn(C)c(=O)c4ccccc34)cc2)c1,n,n,n,n,n,x,x
CC(=O)Nc1ccc(/C=N/N2C(=O)NC(C)(c3ccc(OC(F)F)cc3)C2=O)cc1 (configuration not stated),n,39,n,n,n,98,99
COc1ccc(CC2(CO)CCN(C(C)Cc3ccc(Cl)cc3)CC2)cc1 (configuration not stated),n,21,n,n,n,n,n
COC(=O)C1C(c2ccc(N(C)C)cc2)C(C(=O)OC)S(=O)(=O)CS1(=O)=O (configuration not stated),n,n,n,n,n,x,x

# Compound activity (PubChem BioAssay)
